pIC50: −log10 of the molar value.

As usually defined, the pIC50 is the IC50 on a negative log10 scale, so that one unit is a factor of ten. Higher therefore signals a small IC50.

For experiment [1], the target named is T1, Amine oxidase [flavin-containing] B (Homo sapiens, UniProt P27338).
T1 sequence (P27338 whole entry): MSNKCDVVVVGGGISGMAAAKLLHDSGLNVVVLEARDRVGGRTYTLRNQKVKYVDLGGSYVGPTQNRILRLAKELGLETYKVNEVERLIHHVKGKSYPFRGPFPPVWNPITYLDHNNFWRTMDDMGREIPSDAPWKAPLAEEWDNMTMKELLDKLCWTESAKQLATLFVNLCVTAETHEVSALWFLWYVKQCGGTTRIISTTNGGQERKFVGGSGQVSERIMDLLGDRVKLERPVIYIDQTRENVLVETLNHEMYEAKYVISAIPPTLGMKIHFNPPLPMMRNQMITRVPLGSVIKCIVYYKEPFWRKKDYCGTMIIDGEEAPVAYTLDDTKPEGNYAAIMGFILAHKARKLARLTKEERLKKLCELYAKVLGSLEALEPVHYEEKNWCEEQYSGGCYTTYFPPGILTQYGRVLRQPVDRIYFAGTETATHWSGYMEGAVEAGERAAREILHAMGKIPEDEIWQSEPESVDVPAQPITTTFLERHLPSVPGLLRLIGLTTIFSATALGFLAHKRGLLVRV
The experiment in a line: Inhibition of MAOB by spectrofluorimetry.

A short description of experiment [2]: Selectivity ratio, ratio of IC50 for MAOB to IC50 for MAOA.
Experiment [3] addresses T2, Amine oxidase [flavin-containing] A (Homo sapiens, UniProt P21397).
T2 sequence (P21397 whole entry): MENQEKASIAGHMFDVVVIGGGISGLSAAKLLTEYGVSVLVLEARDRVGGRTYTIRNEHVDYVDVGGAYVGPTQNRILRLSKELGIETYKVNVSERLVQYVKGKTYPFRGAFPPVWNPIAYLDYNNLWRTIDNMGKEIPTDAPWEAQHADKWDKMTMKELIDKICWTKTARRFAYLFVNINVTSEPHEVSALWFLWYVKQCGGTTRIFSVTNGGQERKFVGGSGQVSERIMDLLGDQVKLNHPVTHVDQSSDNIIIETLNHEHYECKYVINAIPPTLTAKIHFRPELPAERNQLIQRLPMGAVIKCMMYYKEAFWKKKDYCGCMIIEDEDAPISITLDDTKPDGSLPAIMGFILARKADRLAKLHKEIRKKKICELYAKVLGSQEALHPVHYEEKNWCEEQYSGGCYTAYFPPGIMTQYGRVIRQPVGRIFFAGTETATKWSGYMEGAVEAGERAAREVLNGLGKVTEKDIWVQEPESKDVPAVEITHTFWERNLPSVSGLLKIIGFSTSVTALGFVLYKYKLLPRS
Briefly: Inhibition of MAOA by spectrofluorimetry. In short, it runs like this: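 Fluorescence-based microplate assay for MAO-A and MAO-B inhibition, following the group's earlier reported method. Click reaction mixtures, made with CuSO4 and sodium ascorbate in t-BuOH/H2O (1:1) over 24 h, were diluted into 96-well plates from 0 to 100 μM. Fluorescence was read at λex 360 nm and λem 460 nm.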

Consider `NCc1cn(-c2cccc(C(=O)O)c2)nn1`, for which the values for the pIC50 in experiment [1] and in experiment [3] were 4.21 and 4.29, respectively. Also, the Ratio IC50 in experiment [2] worked out at 0.95.

Take `NCc1cn(-c2ccncc2)nn1`: the pIC50 in experiment [1] is 3.94; in experiment [3] it was 6.08. Further, the Ratio IC50 in experiment [2] was 140.

Turning to `NCc1cn(-c2ccccc2)nn1`, the negative-log IC50 (pIC50) in experiment [1] is 3.29; in experiment [3], 6.01. In experiment [2], the Ratio IC50 amounted to 526.

Consider `NCc1cn(-c2ccc(C(=O)O)cc2)nn1`, for which the pIC50 in experiment [1] was 4.25; in experiment [3] it was 4.71. In addition, the Ratio IC50 in experiment [2] was 2.89.
